From ChEMBL document CHEMBL1914346, “Discovery and synthesis of novel substituted benzocoumarins as orally active lipid modulating agents” (Bioorg Med Chem Lett, 2011)

Key:
Syrian golden hamster [1] = test: Antidyslipidemic activity in high fat diet-fed dyslipidemic syrian golden hamster model assessed as decrease in serum triglyceride level at 10 mg/kg, po administered once daily for 7 days relative to vehicle treated control; assay type: functional, Mesocricetus auratus; parameters: scale not given: the % may be the effect or the level left
In short: (§1)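 Male Golden Syrian hamsters, 12 weeks old, 110 ± 10 g, eight per group, fed high-fat diet plus fructose daily on days 1–10. Oral dosing once daily on days 4–10 in 0.1% gum acacia; HFD-fed vehicle animals served as controls. After the last dose, retro-orbital blood was taken into EDTA and plasma lipids were measured enzymatically on an autoanalyzer. Results are % change versus HFD controls; t-test/ANOVA, p<0.05.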

Syrian golden hamster [2] = test: Antidyslipidemic activity in high fat diet-fed dyslipidemic syrian golden hamster model assessed as decrease in serum total cholesterol level at 10 mg/kg, po administered once daily for 7 days relative to vehicle treated control; assay type: functional, Mesocricetus auratus; parameters: scale not given: the % may be the effect or the level left; in short: as §1
Syrian golden hamster [3] = test: Antidyslipidemic activity in high fat diet-fed dyslipidemic syrian golden hamster model assessed as increase in serum HDL level at 10 mg/kg, po administered once daily for 7 days relative to vehicle treated control; assay type: functional, Mesocricetus auratus; in short: as §1
Syrian golden hamster [4] = test: Antidyslipidemic activity in high fat diet-fed dyslipidemic syrian golden hamster model assessed as decrease in serum LDL level at 10 mg/kg, po administered once daily for 7 days relative to vehicle treated control; assay type: functional, Mesocricetus auratus; parameters: scale not given: the % may be the effect or the level left; in short: as §1
Syrian golden hamster [5] = test: Antidyslipidemic activity in high fat diet-fed dyslipidemic syrian golden hamster model assessed as increase in serum ratio of serum HDL/total cholesterol level at 10 mg/kg, po administered once daily for 7 days relative to vehicle treated control; assay type: functional, Mesocricetus auratus; in short: as §1
[6] = Antioxidant activity assessed as trolox equivalent by TEAC assay; assay type: functional
Syrian golden hamster [7] = test: Antidyslipidemic activity in high fat diet-fed dyslipidemic syrian golden hamster model assessed as decrease in serum triglyceride level at 2.5 mg/kg relative to vehicle treated control; assay type: functional, Mesocricetus auratus; parameters: scale not given: the % may be the effect or the level left
In short: (§2)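 Dose-response run on a separate set of high-fat/fructose-fed male Golden Syrian hamsters given oral doses of 2.5, 5, 10 and 25 mg/kg. Plasma TC, TG, HDL-C and LDL-C were measured by standard enzymatic methods on a clinical autoanalyzer. HDL/TC ratio was calculated. Results are % change relative to HFD-fed vehicle (gum acacia) controls.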

Syrian golden hamster [8] = test: Antidyslipidemic activity in high fat diet-fed dyslipidemic syrian golden hamster model assessed as decrease in serum total cholesterol level at 2.5 mg/kg relative to vehicle treated control; assay type: functional, Mesocricetus auratus; parameters: scale not given: the % may be the effect or the level left; in short: as §2
Syrian golden hamster [9] = test: Antidyslipidemic activity in high fat diet-fed dyslipidemic syrian golden hamster model assessed as decrease in serum LDL level at 2.5 mg/kg relative to vehicle treated control; assay type: functional, Mesocricetus auratus; parameters: scale not given: the % may be the effect or the level left; in short: as §2
Syrian golden hamster [10] = test: Antidyslipidemic activity in high fat diet-fed dyslipidemic syrian golden hamster model assessed as decrease in serum triglyceride level at 5 mg/kg relative to vehicle treated control; assay type: functional, Mesocricetus auratus; parameters: scale not given: the % may be the effect or the level left; in short: as §2
Syrian golden hamster [11] = test: Antidyslipidemic activity in high fat diet-fed dyslipidemic syrian golden hamster model assessed as decrease in serum total cholesterol level at 5 mg/kg relative to vehicle treated control; assay type: functional, Mesocricetus auratus; parameters: scale not given: the % may be the effect or the level left; in short: as §2
Syrian golden hamster [12] = test: Antidyslipidemic activity in high fat diet-fed dyslipidemic syrian golden hamster model assessed as decrease in serum LDL level at 5 mg/kg relative to vehicle treated control; assay type: functional, Mesocricetus auratus; parameters: scale not given: the % may be the effect or the level left; in short: as §2
Syrian golden hamster [13] = test: Antidyslipidemic activity in high fat diet-fed dyslipidemic syrian golden hamster model assessed as decrease in serum triglyceride level at 10 mg/kg relative to vehicle treated control; assay type: functional, Mesocricetus auratus; parameters: scale not given: the % may be the effect or the level left; in short: as §2
Syrian golden hamster [14] = test: Antidyslipidemic activity in high fat diet-fed dyslipidemic syrian golden hamster model assessed as decrease in serum total cholesterol level at 10 mg/kg relative to vehicle treated control; assay type: functional, Mesocricetus auratus; parameters: scale not given: the % may be the effect or the level left; in short: as §2
Syrian golden hamster [15] = test: Antidyslipidemic activity in high fat diet-fed dyslipidemic syrian golden hamster model assessed as decrease in serum LDL level at 10 mg/kg relative to vehicle treated control; assay type: functional, Mesocricetus auratus; parameters: scale not given: the % may be the effect or the level left; in short: as §2
Syrian golden hamster [16] = test: Toxicity in syrian golden hamster; assay type: organism-based, Mesocricetus auratus; settings: in vivo
In short: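 HFD-fed male Golden Syrian hamsters, eight per group, dosed orally at 10 mg/kg once daily for 7 days in 0.1% gum acacia. Body weight was recorded daily and food intake was monitored, then compared with HFD vehicle controls.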

Syrian golden hamster [17] = test: Antidyslipidemic activity in high fat diet-fed dyslipidemic syrian golden hamster model assessed as decrease in serum triglyceride level at 25 mg/kg relative to vehicle treated control; assay type: functional, Mesocricetus auratus; parameters: scale not given: the % may be the effect or the level left; in short: as §2
Syrian golden hamster [18] = test: Antidyslipidemic activity in high fat diet-fed dyslipidemic syrian golden hamster model assessed as decrease in serum total cholesterol level at 25 mg/kg relative to vehicle treated control; assay type: functional, Mesocricetus auratus; parameters: scale not given: the % may be the effect or the level left; in short: as §2
Syrian golden hamster [19] = test: Antidyslipidemic activity in high fat diet-fed dyslipidemic syrian golden hamster model assessed as decrease in serum LDL level at 25 mg/kg relative to vehicle treated control; assay type: functional, Mesocricetus auratus; parameters: scale not given: the % may be the effect or the level left; in short: as §2
Syrian golden hamster [20] = test: Antidyslipidemic activity in high fat diet-fed dyslipidemic syrian golden hamster model assessed as increase in serum ratio of HDL/total cholesterol level at 2.5 mg/kg relative to vehicle treated control; assay type: functional, Mesocricetus auratus; in short: as §2
Syrian golden hamster [21] = test: Antidyslipidemic activity in high fat diet-fed dyslipidemic syrian golden hamster model assessed as increase in serum ratio of HDL/total cholesterol level at 5 mg/kg relative to vehicle treated control; assay type: functional, Mesocricetus auratus; in short: as §2
Syrian golden hamster [22] = test: Antidyslipidemic activity in high fat diet-fed dyslipidemic syrian golden hamster model assessed as increase in serum ratio of HDL/total cholesterol level at 10 mg/kg relative to vehicle treated control; assay type: functional, Mesocricetus auratus; in short: as §2
Syrian golden hamster [23] = test: Antidyslipidemic activity in high fat diet-fed dyslipidemic syrian golden hamster model assessed as increase in serum ratio of HDL/total cholesterol level at 25 mg/kg relative to vehicle treated control; assay type: functional, Mesocricetus auratus; in short: as §2
[24] = target: T1, 3-hydroxy-3-methylglutaryl-coenzyme A reductase (Homo sapiens) (UniProt P04035); test: Inhibition of HMG-CoA reductase using HMG-CoA as substrate at 5 uM
T1 sequence (whole entry): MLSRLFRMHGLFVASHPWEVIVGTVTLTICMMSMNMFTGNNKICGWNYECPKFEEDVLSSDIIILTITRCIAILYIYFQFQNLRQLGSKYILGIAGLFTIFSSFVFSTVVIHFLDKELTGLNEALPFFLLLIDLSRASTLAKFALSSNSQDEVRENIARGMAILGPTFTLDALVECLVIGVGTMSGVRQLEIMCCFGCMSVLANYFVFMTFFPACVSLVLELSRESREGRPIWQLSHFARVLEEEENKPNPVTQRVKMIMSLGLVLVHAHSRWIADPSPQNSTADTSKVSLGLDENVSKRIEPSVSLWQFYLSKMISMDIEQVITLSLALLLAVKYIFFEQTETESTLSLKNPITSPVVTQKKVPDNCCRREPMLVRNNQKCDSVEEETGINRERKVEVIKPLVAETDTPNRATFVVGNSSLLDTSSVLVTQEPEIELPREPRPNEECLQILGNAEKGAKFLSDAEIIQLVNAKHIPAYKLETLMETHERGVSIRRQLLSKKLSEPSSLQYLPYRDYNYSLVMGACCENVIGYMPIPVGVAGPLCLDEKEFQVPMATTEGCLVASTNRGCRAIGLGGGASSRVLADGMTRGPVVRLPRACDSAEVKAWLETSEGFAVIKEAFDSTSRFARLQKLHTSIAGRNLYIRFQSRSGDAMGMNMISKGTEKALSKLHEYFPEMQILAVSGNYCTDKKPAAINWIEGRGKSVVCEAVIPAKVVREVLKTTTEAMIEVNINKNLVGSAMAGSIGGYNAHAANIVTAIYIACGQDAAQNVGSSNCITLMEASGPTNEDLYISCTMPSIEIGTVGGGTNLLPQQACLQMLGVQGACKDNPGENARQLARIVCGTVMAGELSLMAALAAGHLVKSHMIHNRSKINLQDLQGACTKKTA
In short: (§3)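 HMG-CoA reductase kit assay using supplied HMGR enzyme, HMG-CoA substrate, NADPH and assay buffer. Test concentrations were 5, 10, 25, 50 and 100 µM, with % inhibition recorded at each.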

[25] = target: T1, 3-hydroxy-3-methylglutaryl-coenzyme A reductase (Homo sapiens); test: Inhibition of HMG-CoA reductase using HMG-CoA as substrate at 10 uM; in short: as §3
[26] = target: T1, 3-hydroxy-3-methylglutaryl-coenzyme A reductase (Homo sapiens); test: Inhibition of HMG-CoA reductase using HMG-CoA as substrate at 25 uM; in short: as §3
[27] = target: T1, 3-hydroxy-3-methylglutaryl-coenzyme A reductase (Homo sapiens); test: Inhibition of HMG-CoA reductase using HMG-CoA as substrate at 50 uM; in short: as §3
[28] = target: T1, 3-hydroxy-3-methylglutaryl-coenzyme A reductase (Homo sapiens); test: Inhibition of HMG-CoA reductase using HMG-CoA as substrate at 100 uM; in short: as §3
Syrian golden hamster [29] = test: Antidyslipidemic activity in high fat diet-fed dyslipidemic syrian golden hamster model assessed as decrease in serum HDL level at 10 mg/kg, po administered once daily for 7 days relative to vehicle treated control; assay type: functional, Mesocricetus auratus; parameters: scale not given: the % may be the effect or the level left
In short: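 Male Golden Syrian hamsters (12 weeks, 110 ± 10 g) fed high fat diet with fructose daily days 1–10; dosed orally once daily days 4–10 in 0.1% gum acacia vehicle, eight per group. Blood drawn from retro-orbital plexus into EDTA after last dose; plasma HDL-C by enzymatic auto-analyzer. Reported as % change versus vehicle-treated HFD group; t-test/ANOVA, p < 0.05.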

Syrian golden hamster [30] = test: Antidyslipidemic activity in high fat diet-fed dyslipidemic syrian golden hamster model assessed as decrease in serum triglyceride level at 25 mg/kg, po administered once daily for 7 days relative to vehicle treated control; assay type: functional, Mesocricetus auratus; parameters: scale not given: the % may be the effect or the level left; in short: as §1
Syrian golden hamster [31] = test: Antidyslipidemic activity in high fat diet-fed dyslipidemic syrian golden hamster model assessed as decrease in serum total cholesterol level at 25 mg/kg, po administered once daily for 7 days relative to vehicle treated control; assay type: functional, Mesocricetus auratus; parameters: scale not given: the % may be the effect or the level left; in short: as §1
Syrian golden hamster [32] = test: Antidyslipidemic activity in high fat diet-fed dyslipidemic syrian golden hamster model assessed as increase in serum HDL level at 25 mg/kg, po administered once daily for 7 days relative to vehicle treated control; assay type: functional, Mesocricetus auratus; in short: as §1
Syrian golden hamster [33] = test: Antidyslipidemic activity in high fat diet-fed dyslipidemic syrian golden hamster model assessed as decrease in serum LDL level at 25 mg/kg, po administered once daily for 7 days relative to vehicle treated control; assay type: functional, Mesocricetus auratus; parameters: scale not given: the % may be the effect or the level left; in short: as §1
Syrian golden hamster [34] = test: Antidyslipidemic activity in high fat diet-fed dyslipidemic syrian golden hamster model assessed as increase in serum ratio of HDL/total cholesterol level at 25 mg/kg, po administered once daily for 7 days relative to vehicle treated control; assay type: functional, Mesocricetus auratus; in short: as §1

inhibition [24] | inhibition [25] | inhibition [26] | inhibition [27] | inhibition [28] | Structure (SMILES) | Activity (Syrian golden hamster [1]) | Activity (Syrian golden hamster [2]) | Activity (Syrian golden hamster [4]) | Activity (Syrian golden hamster [5]) | Activity [6] | Activity (Syrian golden hamster [16]) | other results
26.1% | 34.2% | 40.3% | 50.1% | 63.8% | COc1ccc(CN/C=C2\C=C(C=O)c3c(ccc4c(C)cc(=O)oc34)C2=O)cc1 | 70% | 47% | 54% | 80% | 1.36 mM | Non-toxic | Activity (Syrian golden hamster [3]): 1%; Activity (Syrian golden hamster [7]): 35%; Activity (Syrian golden hamster [8]): 19%; Activity (Syrian golden hamster [9]): 3%; Activity (Syrian golden hamster [10]): 38%; Activity (Syrian golden hamster [11]): 18%; Activity (Syrian golden hamster [12]): 8%; Activity (Syrian golden hamster [13]): 58%; Activity (Syrian golden hamster [14]): 39%; Activity (Syrian golden hamster [15]): 14%; Activity (Syrian golden hamster [17]): 61%; Activity (Syrian golden hamster [18]): 45%; Activity (Syrian golden hamster [19]): 19%; Activity (Syrian golden hamster [20]): 18%; Activity (Syrian golden hamster [21]): 26%; Activity (Syrian golden hamster [22]): 71%; Activity (Syrian golden hamster [23]): 86%
 |  |  |  |  | Cc1cc(=O)oc2c3c(ccc12)C(=O)/C(=C/NCCBr)C=C3C=O | 40% | 13% | 10% | 15% | 0.1 mM | Non-toxic | Activity (Syrian golden hamster [29]): 1%
 |  |  |  |  | O=C1O[C@H]([C@@H](O)CO)C(O)=C1O |  |  |  |  | 3.13 mM |  | 
27.5% | 46.7% | 69.1% | 77.3% | 84.4% | CC[C@H](C)C(=O)O[C@H]1C[C@@H](C)C=C2C=C[C@H](C)[C@H](CC[C@@H]3C[C@@H](O)CC(=O)O3)[C@H]21 [LOVASTATIN] |  |  |  |  |  |  | Activity (Syrian golden hamster [30]): 29%; Activity (Syrian golden hamster [31]): 9%; Activity (Syrian golden hamster [32]): 3%; Activity (Syrian golden hamster [33]): 11%; Activity (Syrian golden hamster [34]): 12%
